One assay concerns CCRF-CEM. In words: Anticancer activity against human CCRF-CEM cells after 48 hrs by SRB assay. The format is functional. For orientation: The SRB assay estimates cell density from bound dye.
The test system of the next assay is K562. As to the kind of experiment: Anticancer activity against human K562 cells after 48 hrs by SRB assay. The conditions noted are these: K562, 48 h. The format is functional.
Another assay concerns SR. As to the kind of experiment: Anticancer activity against human SR cells after 48 hrs by SRB assay. The format is functional.
For the next assay, the system named is HOP-62. In words: Anticancer activity against human HOP62 cells after 48 hrs by SRB assay. The format is functional. To be noted: HOP-62, 48 h. The essentials: (§1)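 Grown in RPMI 1640 with 10% FBS and 2 mM L-glutamine at 37 °C, 5% CO2. Seeded at densities set by doubling time, then preincubated 24 h. Continuous 48 h drug exposure at four concentrations (0.1, 1, 10, 100), triplicate wells. Fixed with cold TCA (final 10%) at 4 °C, 60 min. Stained with 0.4% SRB in 1% acetic acid, eluted with 10 mM Tris base, read at 540/690 nm. Percent growth versus control wells.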

The next assay concerns NCI-H23. In words: Anticancer activity against human NCI-H23 cells after 48 hrs by SRB assay. The format is functional. The conditions noted are these: NCI-H23, 48 h.
The next assay concerns NCI-H322M. As to the kind of experiment: Anticancer activity against human NCI-H322M cells after 48 hrs by SRB assay. The format is functional.
Another assay concerns NCI-H460. In words: Anticancer activity against human NCI-H460 cells after 48 hrs by SRB assay. The format is functional. To be noted: NCI-H460, 48 h.
Another assay deals with NCI-H522. In words: Anticancer activity against human NCI-H522 cells after 48 hrs by SRB assay. The format is functional. To be noted: NCI-H522, 48 h.
Another assay deals with COLO 205. In words: Anticancer activity against human COLO205 cells after 48 hrs by SRB assay. The format is functional. To be noted: COLO 205, 48 h. In a few lines: as §1
For a further assay, the system named is HCT-15. In words: Anticancer activity against human HCT15 cells after 48 hrs by SRB assay. The format is functional. The conditions noted are these: HCT-15, 48 h.
A further assay has as its system KM12. In words: Anticancer activity against human KM12 cells after 48 hrs by SRB assay. The format is functional. To be noted: KM12, 48 h.
The subject of another assay is SF-268. In words: Anticancer activity against human SF268 cells after 48 hrs by SRB assay. The format is functional. To be noted: SF-268, 48 h.
In a further assay the test system is SF-539. As to the kind of experiment: Anticancer activity against human SF539 cells after 48 hrs by SRB assay. The format is functional. The conditions noted are these: SF-539, 48 h.
In another assay the test system is LOX IMVI. In words: Anticancer activity against human LOXIMVI cells after 48 hrs by SRB assay. The format is functional.
The test system of a further assay is IGROV-1. In words: Anticancer activity against human IGROV1 cells after 48 hrs by SRB assay. The conditions noted are these: IGROV-1, 48 h. The format is functional.
A further assay has as its system SK-OV-3. As to the kind of experiment: Anticancer activity against human SKOV3 cells after 48 hrs by SRB assay. The conditions noted are these: SK-OV-3, 48 h. The format is functional.
The subject of the next assay is SN12C. In words: Anticancer activity against human SN12C cells after 48 hrs by SRB assay. The format is functional.
The next assay concerns UO-31. As to the kind of experiment: Anticancer activity against human UO31 cells after 48 hrs by SRB assay. The format is functional. The conditions noted are these: UO-31, 48 h.
The subject of another assay is T47D. As to the kind of experiment: Anticancer activity against human T47D cells after 48 hrs by SRB assay. The format is functional.
The test system of a further assay is SK-MEL-28. As to the kind of experiment: Anticancer activity against human SK-MEL-28 cells after 48 hrs by SRB assay. The format is functional. The conditions noted are these: SK-MEL-28, 48 h.
For another assay, the system named is UACC-62. As to the kind of experiment: Anticancer activity against human UACC62 cells after 48 hrs by SRB assay. The format is functional. To be noted: UACC-62, 48 h.
Assay [1] relates to A-375. In words: Cell cycle arrest in human A375 cells assessed as accumulation at S phase at 4 uM after 24 hrs using propidium iodide staining by FACS. The format is functional. In a few lines: (§2)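 Treated A375 cells (24 h) were harvested with trypsin-EDTA and fixed in ice-cold 70% ethanol (4 °C, 30 min). After a PBS wash, they were incubated with 1 mg/mL RNase A (37 °C, 30 min) and stained with propidium iodide solution containing trisodium citrate and Triton X-100. DNA content was measured by flow cytometry on 20,000 events. Controls were DMSO-treated.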
A general note: Flow cytometry measures light scatter and fluorescence of single cells or particles in a stream.

Assay [2] deals with A-375. As to the kind of experiment: Cell cycle arrest in human A375 cells assessed as accumulation at G2/M phase at 4 uM after 24 hrs using propidium iodide staining by FACS. The format is functional. The essentials:
as §2

Assay [3] concerns A-375. As to the kind of experiment: Induction of apoptosis in human A375 cells assessed as increase in PPAR protein level at 4 uM after 24 hrs by Western blotting. The format is functional, cell-based. In a few lines:
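A375 cells were treated for 24 h and lysed in ice-cold RIPA buffer (1% NP-40, 0.5% deoxycholate, 0.1% SDS, protease inhibitors). Protein was quantified by Bradford assay, and 30 µg/lane was run on 12% SDS-PAGE and transferred to PVDF. Membranes were blocked 2 h at RT in TBST with 5% blocker, incubated with primary antibody overnight at 4 °C, then with HRP secondary (1:2000, 1 h, RT). Detection was by chemiluminescence, with β-actin as loading control.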

Active and inactive are the calls of the source. The calls are words filed in the database; no cut-off is given here.

The term GI50 denotes the concentration giving 50% growth inhibition. Low readings indicate greater sensitivity of the cells, high ones lower sensitivity of the cells. Take `COc1ccc(C2=NOC(c3cc(OC)c(OC)c(OC)c3)C2)cc1OCCCCOc1cc2c(cc1OC)C(=O)N1CCC[C@H]1C=N2` (some centres undefined): the GI50 in the assay with CCRF-CEM was 0.16 µM; in the assay on K562, 0.12 µM; with SR it was 0.14 µM; with HOP-62 it was 0.27 µM; in the assay on NCI-H23 it was 0.27 µM; in the assay on NCI-H322M it was 0.34 µM. Also, the GI50 with NCI-H460 worked out at 0.21 µM; with NCI-H522, 0.12 µM; with COLO 205, 0.21 µM; in the assay on HCT-15, 0.18 µM; in the assay with KM12 it was 0.22 µM; with SF-268, 0.34 µM. Moreover, the 50% growth inhibitory concentration (GI50) with SF-539 is 0.22 µM; in the assay with LOX IMVI, 0.22 µM; in the assay with IGROV-1, 0.24 µM; with SK-OV-3, 0.47 µM; in the assay on SN12C, 0.3 µM; in the assay on UO-31, 0.29 µM. Moreover, the GI50 in the assay with T47D was determined as 0.28 µM; in the assay with SK-MEL-28, 0.2 µM; in the assay with UACC-62 it was 0.16 µM. In addition, the results for the Activity in the assay with A-375 [1] and in the assay with A-375 [2] were 3.52% and 1.23%, respectively. For the same compound, the outcome in the assay with A-375 [3] was Active.

The values are drawn from ChEMBL document CHEMBL1240422, “Design, synthesis and biological evaluation of 3,5-diaryl-isoxazoline/isoxazole-pyrrolobenzodiazepine conjugates as potential anticancer agents” (2010).
